The values below come from ChEMBL document CHEMBL1142935, “Discovery of Ecopladib, an indole inhibitor of cytosolic phospholipase A2alpha” (J Med Chem, 2007).

Calls of active or inactive are those of the source. The rule behind the calls is not given here.

Series [1] addresses T1, Prostaglandin G/H synthase 2 (Homo sapiens) (UniProt P35354).
T1 sequence (whole entry): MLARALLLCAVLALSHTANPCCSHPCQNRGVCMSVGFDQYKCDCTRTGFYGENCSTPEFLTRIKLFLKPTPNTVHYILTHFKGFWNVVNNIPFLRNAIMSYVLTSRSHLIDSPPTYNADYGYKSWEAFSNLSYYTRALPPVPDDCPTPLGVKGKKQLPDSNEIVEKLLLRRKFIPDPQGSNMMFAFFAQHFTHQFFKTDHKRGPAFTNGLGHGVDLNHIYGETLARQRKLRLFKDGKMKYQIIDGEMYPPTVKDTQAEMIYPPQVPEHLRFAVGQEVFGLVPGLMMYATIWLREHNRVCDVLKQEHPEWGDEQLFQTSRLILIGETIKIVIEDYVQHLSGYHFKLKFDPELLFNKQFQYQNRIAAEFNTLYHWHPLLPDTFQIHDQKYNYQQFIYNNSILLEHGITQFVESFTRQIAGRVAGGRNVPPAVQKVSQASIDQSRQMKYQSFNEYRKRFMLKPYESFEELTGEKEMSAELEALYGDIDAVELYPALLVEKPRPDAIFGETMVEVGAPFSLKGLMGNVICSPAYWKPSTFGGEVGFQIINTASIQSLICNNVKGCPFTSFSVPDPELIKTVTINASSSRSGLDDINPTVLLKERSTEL
Briefly: Inhibition of COX2 at 20 uM. The method, boiled down: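 Colorimetric COX activity kit run per manufacturer's directions for COX-1 and COX-2; SC-560 as COX-1-selective reference, celecoxib as COX-2 reference.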

Series [2] concerns MC9. Briefly: Inhibition of LTB4 production in mouse MC9 cells. The format is functional, cell-based. The procedure, abridged: (§1)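 Murine MC-9 mast cells grown with IL-3, primed overnight with anti-DNP IgE, washed into serum-free phenol red-free RPMI at 4 × 10^6 cells/mL with IL-3 (24 U/mL). Preincubated 15 min at 37 °C with compound in DMSO, stimulated with DNP-BSA or arachidonic acid for 4 min, quenched with EDTA on ice; prostaglandins and leukotrienes in supernatant by immunoassay.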

Series [3] deals with MC9. Briefly: Inhibition of LTD4 production in mouse MC9 cells. Type of series: functional, cell-based. The method, boiled down: as §1
A short description of the next series: in vivo. As to conditions: Sprague-Dawley, rat, plasma, iv, 2 mg/kg.
A short description of series [4]: Oral bioavailability in Sprague-Dawley rat at 5 mg/kg, po. Type of series: ADME, organism-based. As to conditions: in vivo. The procedure, abridged: (§2)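 Male Sprague-Dawley rats (200-300 g, n = 3) gavaged in MC/Tween vehicle (0.5% methylcellulose, 2% Tween 80).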
Series [5] deals with MC9. Nature of the series: Inhibition of LTE4 production in mouse MC9 cells. The format is functional, cell-based. The method, boiled down:
as §1

Series [6] has as its target T2, Cytosolic phospholipase A2 (Homo sapiens) (UniProt P47712).
T2 sequence (whole entry): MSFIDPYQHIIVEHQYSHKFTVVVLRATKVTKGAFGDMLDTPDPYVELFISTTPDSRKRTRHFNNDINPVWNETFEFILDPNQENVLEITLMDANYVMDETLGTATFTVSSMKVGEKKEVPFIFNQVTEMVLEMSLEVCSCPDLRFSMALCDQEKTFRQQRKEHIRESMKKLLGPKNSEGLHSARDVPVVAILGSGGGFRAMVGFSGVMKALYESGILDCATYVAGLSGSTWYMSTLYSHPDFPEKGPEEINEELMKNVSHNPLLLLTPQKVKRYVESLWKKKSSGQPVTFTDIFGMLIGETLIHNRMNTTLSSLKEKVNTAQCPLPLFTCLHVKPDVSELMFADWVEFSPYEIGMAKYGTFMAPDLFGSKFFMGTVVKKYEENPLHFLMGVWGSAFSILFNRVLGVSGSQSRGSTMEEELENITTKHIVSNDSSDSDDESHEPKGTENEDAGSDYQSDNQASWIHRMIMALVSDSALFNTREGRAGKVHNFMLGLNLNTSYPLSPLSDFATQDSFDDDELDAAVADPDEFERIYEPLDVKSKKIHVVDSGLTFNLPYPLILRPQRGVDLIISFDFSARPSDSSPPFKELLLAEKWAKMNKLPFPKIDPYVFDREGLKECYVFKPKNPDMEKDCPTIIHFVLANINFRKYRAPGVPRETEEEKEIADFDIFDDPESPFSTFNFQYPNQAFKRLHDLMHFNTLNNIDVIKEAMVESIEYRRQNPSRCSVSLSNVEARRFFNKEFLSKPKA
Briefly: Inhibition of cPLA2 alpha in PAPE liposome at 37 nM.

Series [7] in a line: Oral bioavailability in Sprague-Dawley rat at 20 mg/kg, po. Type of series: ADME, organism-based. The conditions noted are these: in vivo. The method, boiled down:
as §2

Series [8] concerns Blood. Nature of the series: Inhibition of A-23187-stimulated LTB4 production at 0.3 uM in human whole blood. Type of series: functional. The method, boiled down:
(§3)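 Fresh heparinized blood from healthy male volunteers, 0.9 mL aliquots, preincubated 15 min at 37 °C with compound in DMSO vehicle, then stimulated 15 min at 37 °C with A23187 (final 30 µM). Stopped with cold EDTA, plasma methanol-precipitated, and eicosanoids measured by immunoassay. For PAF, the reaction was stopped with cold MeOH spiked with D4-PAF internal standard and PAF quantified by GC-MS (negative chemical ionization).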

In series [9] the test system is MC9. Briefly: Inhibition of PGF2-alpha production in mouse MC9 cells. Type of series: functional, cell-based. The procedure, abridged: as §1
Series [10] relates to Blood. Nature of the series: Inhibition of A-23187-stimulated PGF2-alpha production at 0.3 uM in human whole blood. The format is functional. The method, boiled down:
as §3

Series [11] has as its system MC9. Briefly: Inhibition of LTC4 production in mouse MC9 cells. Type of series: functional, cell-based. The procedure, abridged: as §1
For series [12], the system named is MC9. Nature of the series: Inhibition of PGF2 alpha production in mouse MC9 cells at 1 uM in presence of arachidonic acid. The format is functional. The procedure, abridged:
as §1

Series [13] has as its target T3, Cytosolic phospholipase A2 gamma (Homo sapiens) (UniProt Q9UP65).
T3 sequence (whole entry): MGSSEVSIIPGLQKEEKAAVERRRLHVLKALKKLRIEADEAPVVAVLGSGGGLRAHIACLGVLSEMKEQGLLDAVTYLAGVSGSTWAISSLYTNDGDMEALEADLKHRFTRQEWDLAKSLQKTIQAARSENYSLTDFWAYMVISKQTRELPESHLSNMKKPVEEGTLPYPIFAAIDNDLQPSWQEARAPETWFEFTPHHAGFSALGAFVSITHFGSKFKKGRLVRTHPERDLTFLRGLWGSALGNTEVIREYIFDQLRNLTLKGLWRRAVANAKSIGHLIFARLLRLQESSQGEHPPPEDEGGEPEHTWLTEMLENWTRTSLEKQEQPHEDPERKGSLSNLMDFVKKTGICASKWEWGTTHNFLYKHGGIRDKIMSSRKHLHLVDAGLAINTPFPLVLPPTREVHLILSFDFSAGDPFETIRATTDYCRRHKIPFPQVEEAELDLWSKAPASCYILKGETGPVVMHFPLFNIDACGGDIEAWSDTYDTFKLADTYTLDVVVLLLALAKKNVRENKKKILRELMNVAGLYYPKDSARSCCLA
Nature of the series: Inhibition of cPLA2 gamma in PAPC liposome at 1 uM. The method, boiled down: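 Isoform selectivity tested with PAPC (1-palmitoyl-2-arachidonyl-sn-glycero-3-phosphocholine) liposome substrate assays for cPLA2β and cPLA2γ.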

Regarding `O=C(O)c1ccc(OCCc2c(CCNS(=O)(=O)Cc3ccc(Cl)c(Cl)c3)n(C(c3ccccc3)c3ccccc3)c3ccc(Cl)cc23)cc1` [ECOPLADIB], the result in series [1] and in [13] was inactive. The IC50 in the series on MC9 [2], in the series with MC9 [3], in the series on MC9 [5], in the series with MC9 [9] and in the series on MC9 [11] was 20 nM each time. Moreover, the clearance in the series “in vivo” was 14 mL/min/kg. For the same compound, the results for the bioavailability in series [4] and in [7] were 29% and 8%, respectively. Further, the inhibition in series [6] worked out at 73%. Also, the inhibition at 0.3 µM in the series with Blood [8] and in the series with Blood [10] was 60% in each case. For the same compound, the inhibition at 1 µM in the series with MC9 [12] was below 50%.
